Assay [1] concerns CCRF-CEM. As to the kind of experiment: Cytotoxicity against human leukemic CEM cell line. It is filed as functional, cell-based. In a few lines:
(§1)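 Human leukemia cells (CEM, or topoisomerase I-deficient CEM/C2) grown at 37 °C, 5% CO2 in RPMI 1640 with 10% FBS, glucose, HEPES, pyruvate and antibiotics. 2 × 10^4 exponentially growing cells seeded with graded drug concentrations, 72 h at 37 °C. Tetrazolium dye (CellTiter 96 aqueous one-solution) added for a further 2 h, absorbance read at 492 nm; IC50 reported.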

Assay [2] deals with Cyclin-dependent kinase 5/CDK5 activator 1 (Homo sapiens, UniProt Q00535). As to the kind of experiment: Inhibitory activity against CDK5/p25. It is filed as protein-complex assay. Put shortly:
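Recombinant mammalian CDK5 and p25, expressed in E. coli as GST fusions, glutathione-agarose purified and mixed in equal amounts. Assayed in buffer C pH 7.2 with 1 mg/mL histone H1 and 15 µM [γ-33P]ATP, 10 min at 30 °C. P81 filter binding and scintillation counting; activity as percent of maximal activity without inhibitor.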

A short description of assay [3]: Inhibitory activity against CDK1/Cyclin B from starfish oocytes. The conditions noted are these: oocyte. Also noted: species or system Marthasterias glacialis. Put shortly: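 Starfish oocyte (M phase) CDK1/cyclin B, affinity-purified on p9CKShs1-sepharose. Buffer C (25 mM Mops pH 7.2, β-glycerophosphate, p-nitrophenyl phosphate, EGTA, 15 mM MgCl2, DTT, vanadate, phenyl phosphate), 1 mg/mL histone H1, 15 µM [γ-33P]ATP, 10 min at 30 °C. Read by P81 phosphocellulose binding, washing and scintillation counting; activity as percent of uninhibited control, DMSO controls.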

The test system of assay [4] is CEM/C2. The assay is described as follows: Cytotoxicity against camptothecin-resistant human leukemic CEMC2 cell line. It is filed as functional, cell-based. Put shortly:
as §1

For assay [5], the target named is Glycogen synthase kinase-3 (Homo sapiens, UniProt P49840+P49841). The assay is described as follows: Inhibitory activity against GSK3 from porcine brain. Also noted: species or system Sus scrofa. The conditions noted are these: target entry is the homologue from another species. Put shortly: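 GSK-3α/β purified from porcine brain on immobilized axin, diluted 1/100 in BSA/DTT. Buffer A (25 mM Tris-HCl pH 7.5, 10 mM MgCl2, EGTA, DTT, 50 µg/mL heparin), GS-1 peptide substrate (5 µL of 40 µM), 15 µM [γ-33P]ATP, 30 min at 30 °C. P81 phosphocellulose filters washed in dilute phosphoric acid and counted; activity relative to no-inhibitor control.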

Sequence of Cyclin-dependent kinase 5/CDK5 activator 1 (Q00535 whole entry, the tested form may be a part): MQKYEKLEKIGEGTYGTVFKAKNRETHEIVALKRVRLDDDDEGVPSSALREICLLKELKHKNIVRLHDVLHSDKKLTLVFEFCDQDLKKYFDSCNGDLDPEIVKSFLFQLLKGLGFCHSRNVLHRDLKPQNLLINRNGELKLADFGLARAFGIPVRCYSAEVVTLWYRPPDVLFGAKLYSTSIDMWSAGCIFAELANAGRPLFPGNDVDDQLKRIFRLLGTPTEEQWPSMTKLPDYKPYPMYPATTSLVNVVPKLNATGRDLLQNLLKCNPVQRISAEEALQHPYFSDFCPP
Sequence of Cyclin-dependent kinase 5/CDK5 activator 1 (Q15078 whole entry, further chain, the tested form may be a part): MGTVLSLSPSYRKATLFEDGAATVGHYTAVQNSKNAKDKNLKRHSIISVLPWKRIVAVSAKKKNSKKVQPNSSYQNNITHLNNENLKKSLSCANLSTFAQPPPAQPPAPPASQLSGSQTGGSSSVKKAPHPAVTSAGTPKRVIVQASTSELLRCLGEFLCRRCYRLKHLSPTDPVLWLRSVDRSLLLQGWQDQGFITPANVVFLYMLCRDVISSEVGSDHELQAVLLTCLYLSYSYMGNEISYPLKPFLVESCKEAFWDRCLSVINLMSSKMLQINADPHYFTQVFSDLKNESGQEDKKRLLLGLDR

For `O=C1OC(=O)c2c1c1ccccc1c1[nH]c3ccc(O)cc3c21`, the half-maximal inhibitory concentration (IC50) (in general, the concentration at which inhibition is half-maximal) in assay [1] is 14.7 µM; in assay [2], more than 10 µM; in assay [3] it was more than 10 µM; in assay [4] it was 32.3 µM.

Turning to `O=C1c2c(c3c4ccccc4[nH]c3c3ccccc23)C(=O)N1C(CO)CO`, the IC50 in assay [1] was 3.71 µM; in assay [2], more than 10 µM; in assay [3], more than 10 µM; in assay [4] it was 4.95 µM.

Take `O=C1c2c(c3c4ccccc4[nH]c3c3ccccc23)C(=O)N1CCc1c[nH]cn1`: the IC50 was 1.58 µM in assay [1], more than 10 µM in assay [2], more than 10 µM in assay [3] and 2.92 µM in assay [4].

For the compound `O=C1c2c(c3c4cc(O)ccc4[nH]c3c3ccccc23)C(=O)N1C(CO)CO`, the IC50 in assay [1] was 2.84 µM; in assay [2] it was more than 10 µM; in assay [3] it was more than 10 µM; in assay [4], 4.96 µM.

On to `O=C1NC(=O)c2c1c1ccccc1c1[nH]c3ccc(O)cc3c21`, for which the IC50 in assay [1] was more than 25 µM; in assay [2], 0.25 µM; in assay [3] it was 0.58 µM; in assay [5] it was 0.46 µM; in assay [4], more than 25 µM.

As to `CN(C)CCN1C(=O)c2c(c3c4cc(O)ccc4[nH]c3c3ccccc23)C1=O`, the concentration for half-maximal inhibition (IC50) in assay [1] is 0.0122 µM; in assay [2] it was more than 10 µM; in assay [3], more than 10 µM; in assay [4] it was 0.0187 µM.

Regarding `CN1C(=O)c2c(c3c4ccccc4[nH]c3c3ccccc23)C1=O`, the IC50 in assay [1] is more than 100 µM; in assay [2], more than 10 µM; in assay [3], more than 10 µM; in assay [4], more than 100 µM.

Take `CN1C(=O)c2c(c3c4cc(O)ccc4[nH]c3c3ccccc23)C1=O`: the IC50 in assay [1] was 1.64 µM; in assay [2], more than 10 µM; in assay [3], more than 10 µM; in assay [4], 4.17 µM.

Turning to `CN(C)CCN1C(=O)c2c(c3c4ccccc4[nH]c3c3ccccc23)C1=O`, the IC50 in assay [1] was 0.11 µM; in assay [2] it was more than 10 µM; in assay [3], more than 10 µM; in assay [4], 0.335 µM.

With `O=C1OC(=O)c2c1c1ccccc1c1[nH]c3ccccc3c21`, the IC50 in assay [1] is more than 25 µM; in assay [2], more than 10 µM; in assay [3], more than 10 µM; in assay [4] it was more than 50 µM.

In the case of `O=C1c2c(c3c4cc(O)ccc4[nH]c3c3ccccc23)C(=O)N1CCc1c[nH]cn1`, the IC50 in assay [1] is 0.715 µM; in assay [2] it was more than 10 µM; in assay [3], more than 10 µM; in assay [4], 1.9 µM.

Turning to `O=C1NC(=O)c2c1c1ccccc1c1[nH]c3ccccc3c21`, the IC50 in assay [1] is more than 100 µM; in assay [2] it was 8.5 µM; in assay [3], 80 µM; in assay [5], 20 µM; in assay [4] it was more than 100 µM.
